Bioassay records: PubChem BioAssay, Sanford-Burnham Center for Chemical Genomics
SENP8 block-1: inhibitors of human SENP8 protease. inhibition, % at 20 µM. Q96LD8. recombinant SENP8, Nedd8 substrate fluorescence. AID 602440. 360,000 compounds, 0.64% hits; in the data active means inhibition mostly above about 40%, no sharp cut-off; inactive means mostly below about 27%
SENP7 block: inhibitors of human SENP7 protease; recombinant SENP7, Z-RLRGG-aminoluciferin luminescence, 40 min; inhibition, % at 5 µM; 330,000 compounds, 1.5% hits;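 active means inhibition above about 50% at the single test dose, limit read from the data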
Target sequence (Q9BQF6 706-1050 limits assumed): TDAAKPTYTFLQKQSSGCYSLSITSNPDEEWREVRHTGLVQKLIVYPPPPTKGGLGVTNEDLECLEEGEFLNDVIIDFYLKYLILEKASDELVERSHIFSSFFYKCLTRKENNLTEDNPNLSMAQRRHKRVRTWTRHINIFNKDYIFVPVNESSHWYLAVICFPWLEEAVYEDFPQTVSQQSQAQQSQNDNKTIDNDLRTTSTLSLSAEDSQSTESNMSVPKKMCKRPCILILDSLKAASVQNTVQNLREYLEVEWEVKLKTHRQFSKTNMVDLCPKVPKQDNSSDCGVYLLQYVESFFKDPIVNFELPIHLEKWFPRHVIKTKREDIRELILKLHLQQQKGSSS
SENP6 inh: SENP6 protease inhibition; Recombinant SENP6 catalytic domain, aminoluciferin luminescence; inhibition, % at 10 µM; 330,000 compounds, 1.8% hits;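 active means inhibition above about 50% at the single tested dose, limit read from the data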
SENP1 FRET inh: inhibitors of human SENP1 SUMO protease catalytic domain; AID 624204; recombinant SENP1 catalytic domain, CyPet-SUMO1-YPet FRET cleavage; Q9P0U3; inhibition, % at 10 µM; 360,000 compounds, 0.21% hits;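 active means inhibition at least 30% at 10 µM, raw YFP signal under a set limit, fluorescence ratio 0.5 to 1.5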
Target sequence (Q9P0U3 419-644 limits assumed): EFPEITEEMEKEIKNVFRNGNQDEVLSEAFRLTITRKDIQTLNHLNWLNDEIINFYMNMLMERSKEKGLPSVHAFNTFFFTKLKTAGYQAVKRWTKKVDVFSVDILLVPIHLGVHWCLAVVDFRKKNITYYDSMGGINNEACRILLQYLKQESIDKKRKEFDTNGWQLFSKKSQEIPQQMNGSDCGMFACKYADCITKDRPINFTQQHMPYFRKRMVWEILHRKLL
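Assay system: hSENP1 catalytic domain, recombinant. Amount: SENP1 enzyme, 20 pM final. Schedule: 50 min reaction, RT, dark. Technique: FRET, CFP and YFP emission. Control set: no-enzyme wells low, DMSO-plus-enzyme wells high control.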
SENP8 block-2: inhibitors of human SENP8 protease; Q96LD8; purified SENP8, Z-RLRGG-aminoluciferin cleavage, luminescence; inhibition, % at 10 µM; 330,000 compounds, 1.2% hits; in the data active means inhibition above about 50%
SENP8 confirm: human SENP8 inhibition, confirmed; Recombinant SENP8, Z-RLRGG-aminoluciferin luminescence, 60 min; AID 488912; inhibition, % at 12.5 µM; 6,200 compounds, 40% hits; shares compounds with SENP7 block;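 active means mean inhibition across replicates above about 50%, limit read from the data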
SENP6 conf: human SENP6 inhibition, confirmed; inhibition, % at 12.5 µM; recombinant SENP6, Z-RLRGG-aminoluciferin luminescence; 6,200 compounds, 58% hits; shares compounds with SENP7 block
SENP7 confirm: confirmation of human SENP7 protease inhibitors; recombinant SENP7, Z-RLRGG-aminoluciferin luminescence, 40 min; shares compounds with SENP7 block; inhibition, % at 12.5 µM; 6,200 compounds, 69% hits
Casp3 SENP sel: inhibits human caspase-3 in SENP selectivity test; purified caspase-3, Z-DEVD-aminoluciferin luminescence, 60 min; inhibition, % at 12.5 µM; 6,200 compounds, 60% hits; shares compounds with SENP7 block;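 active means mean inhibition above about 50%, limit read from the data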
Luc interf: luminescence interference (SENP counter-screen); shares compounds with SENP7 block; Pre-incubated SENP8/Z-RLRGG-aminoluciferin, luciferase luminescence interference; inhibition, % at 12.5 µM; 6,200 compounds, 39% hits; AID 488919;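 active means mean inhibition above about 50% when retested at one dose, limit read from the data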
Each line names hits and unclear results; the compound was inactive in the other large screens (follow-up assays come after a bar, where shown). An excerpt weighted towards active compounds, which were near 2.5% of everything screened.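 How the source made its calls, unless noted: active means mean inhibition above about 50% in the one-dose retest (limit read from the data); inactive means the rest.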

COc1ncccc1-c1nnn(-c2ccc(C)cc2)n1	SENP7 block 80, SENP6 inh 78, SENP8 block-2 70 | SENP8 confirm 78 | SENP6 conf 81 | SENP7 confirm 96 | Casp3 SENP sel 82 | Luc interf 79
COc1cccc(-c2nc(-c3ccncc3)no2)c1	SENP7 block 80, SENP6 inh 78, SENP8 block-2 70 | SENP8 confirm 73 | SENP6 conf 78 | SENP7 confirm 94 | Casp3 SENP sel 86 | Luc interf 61
Cc1cc(C)c2nc(NNC(=O)c3ccc(S(=O)(=O)N4CCc5ccccc5C4)cc3)sc2c1	none
CCCCN=C1NN=C(c2ccc3c(c2)OCCO3)CS1	none
COc1ccc(/C=N/OC(=O)Nc2ccccc2OC)cc1	SENP7 block 81.0, SENP8 block-2 72.0 | SENP8 confirm inactive | SENP6 conf 86.6 | SENP7 confirm inactive | Casp3 SENP sel 83.1 | Luc interf inactive
O=C(N/N=C/C(Cl)=C\c1ccccc1)c1cccs1	SENP6 inh 63, SENP8 block-2 52 | SENP8 confirm inactive | SENP6 conf 59 | SENP7 confirm 85 | Casp3 SENP sel inactive | Luc interf inactive
O=C(NNc1nc2ccc(F)cc2s1)c1cccc(F)c1	none
CN(Cc1c(C(=O)N/N=C/c2ccccc2O)nnn1-c1nonc1N)C1CCCCC1	none (no result: SENP7 block, SENP6 inh, SENP8 block-2)
O=C(CSc1nnc(NC(=O)c2ccco2)s1)Nc1ccccc1F	none
COc1ccc(CN2CC(C(N)=O)Oc3ccccc32)cc1F (centres undefined)	none
CCOc1ccc(S(=O)(=O)N(CC(=O)NCc2cccnc2)c2ccc(F)cc2)cc1	none
c1ccc2cc(OCc3nc4ccccc4[nH]3)ccc2c1	SENP7 block 77, SENP6 inh 87, SENP8 block-2 80 | SENP8 confirm inactive | SENP6 conf 68 | SENP7 confirm 95 | Casp3 SENP sel 66 | Luc interf inactive
NC(=O)c1ccccc1NC(=O)Nc1ccc(F)c(Cl)c1	SENP7 block 96, SENP6 inh 92, SENP8 block-2 92 | SENP8 confirm 64 | SENP6 conf 88 | SENP7 confirm 99 | Casp3 SENP sel 90 | Luc interf 91
Cn1c(=NC(=O)c2ccco2)sc2ccccc21	SENP7 block 52, SENP6 inh 67 | SENP8 confirm 54 | SENP6 conf 56 | SENP7 confirm 84 | Casp3 SENP sel 79 | Luc interf inactive
O=C(/C=C/Nc1ccc(Br)cc1F)c1ccccc1	SENP7 block 100, SENP6 inh 94, SENP8 block-2 94 | SENP8 confirm inactive | SENP6 conf inactive | SENP7 confirm inactive | Casp3 SENP sel 65 | Luc interf inactive
Clc1ccc(/C=C/c2nc3ccccc3[nH]2)c(Cl)c1	SENP7 block 99, SENP6 inh 100, SENP8 block-2 97 | SENP8 confirm 99 | SENP6 conf 100 | SENP7 confirm 104 | Casp3 SENP sel 98 | Luc interf inactive
Cc1cccc(/C=C/C(=O)c2ccc(NC3=NCCCS3)cc2)c1	SENP7 block 88, SENP6 inh 93, SENP8 block-2 71 | SENP8 confirm 81 | SENP6 conf 68 | SENP7 confirm inactive | Casp3 SENP sel inactive | Luc interf 90
O=C(Nc1ccc(Oc2ccccc2)cc1)c1ccc2sc([C@H]3C[C@H](O)[C@@H](CO)O3)nc2c1	none (no result: SENP7 block, SENP6 inh, SENP8 block-2)
COc1ccccc1N1CCN(C(=O)NCc2cccc(C(F)(F)F)c2)CC1	none
COc1ccccc1OCCNC(=O)CCC(=O)N1CCOCC1	none
Cc1ccc(CNc2nc3ccccc3n2C)cc1	SENP7 block 72, SENP6 inh 78, SENP8 block-2 59 | SENP8 confirm 61 | SENP6 conf 62 | SENP7 confirm 91 | Casp3 SENP sel 88 | Luc interf 75
O=C(/C=C/Nc1ccccc1C(F)(F)F)c1ccco1	SENP7 block 69, SENP6 inh 77, SENP8 block-2 54 | SENP8 confirm inactive | SENP6 conf 60 | SENP7 confirm 87 | Casp3 SENP sel 51 | Luc interf inactive
Cc1ccccc1-c1csc(C(C)(O)c2ccc(F)c(F)c2)n1 (centres undefined)	none (no result: SENP7 block, SENP6 inh, SENP8 block-2)
Cc1ccc(C(=O)COC(=O)c2ccc(Cl)c(N)c2)s1	SENP7 block 55.8, SENP6 inh 65.6, SENP8 block-2 54.2 | SENP8 confirm 50.2 | SENP6 conf inactive | SENP7 confirm 83.8 | Casp3 SENP sel inactive | Luc interf inactive
Cc1cccc(N/C(N)=N/c2nc(C)c(Cc3ccccc3)c(=O)[nH]2)c1	none
CCOC(=O)c1c(N)n(C2CC(C)(C)NC(C)(C)C2)c2nc3ccccc3nc12	none
CS(=O)(=O)N1N=C(c2ccc(Br)cc2)CC1c1cccs1 (centres undefined)	SENP6 inh 61.2 | SENP8 confirm inactive | SENP6 conf inactive | SENP7 confirm 83.2 | Casp3 SENP sel 55.5 | Luc interf inactive
COc1ccc(CNc2nc3ccccc3n2C)c(O)c1	SENP7 block 68, SENP6 inh 64 | SENP8 confirm 67 | SENP6 conf 65 | SENP7 confirm 90 | Casp3 SENP sel 73 | Luc interf 71
c1cc2c(cc1C1=NNC(=NC3CC3)SC1)OCCO2	SENP7 block 97, SENP6 inh 97, SENP8 block-2 96 | SENP8 confirm 98 | SENP6 conf 99 | SENP7 confirm 102 | Casp3 SENP sel 98 | Luc interf 96
Clc1ccc2oc(-c3ccccn3)nc2c1	SENP7 block 57, SENP6 inh 67 | SENP8 confirm inactive | SENP6 conf 56 | SENP7 confirm 86 | Casp3 SENP sel 78 | Luc interf inactive
O=C(Nc1c(-c2ccc(Cl)cc2)[nH][nH]c1=O)c1ccccn1	none (no result: SENP7 block, SENP6 inh, SENP8 block-2)
O=C(NC(=S)/C(=C1\CCCCCN1)[N+](=O)[O-])c1ccccc1	SENP7 block 60, SENP6 inh 60, SENP8 block-2 57 | SENP8 confirm 77 | SENP6 conf 71 | SENP7 confirm 93 | Casp3 SENP sel 74 | Luc interf inactive
C/C(=N/OC(=O)c1ccc(C(F)(F)F)cc1)c1oc(C)nc1C	SENP7 block 91, SENP6 inh 84, SENP8 block-2 72 | SENP8 confirm 78 | SENP6 conf 79 | SENP7 confirm 97 | Casp3 SENP sel 86 | Luc interf 57
